From BindingDB's records for doi:10.1021/jm050754u (Abbott Laboratories, 2006)

What was measured:
[1] = Activity towards mouse FL5.12 cell line transfected with Bcl-XL in presence of gelatin
[2] = molecular target: Bcl-2-like protein 1 (Homo sapiens, UniProt Q07817); assay: Activity towards mouse FL5.12 cell line transfected with Bcl-XL in presence of gelatin
How it was run: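 Bcl-XL-transfected murine FL5.12 (IL-3 dependent) grown in RPMI with 10% FBS and WEHI-3B conditioned medium as the IL-3 source. Switched to IL-3-depleted, FBS-free medium for 2 days. Then placed in gelatin assay medium (3.4 mg/mL bovine gelatin) or 3% FBS assay medium. Serial compound dilutions added for 24 h. Viability read by MTS or CellTiter-Glo; duplicate values per determination; EC50.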

Sequence of Bcl-2-like protein 1 (Q07817 whole entry): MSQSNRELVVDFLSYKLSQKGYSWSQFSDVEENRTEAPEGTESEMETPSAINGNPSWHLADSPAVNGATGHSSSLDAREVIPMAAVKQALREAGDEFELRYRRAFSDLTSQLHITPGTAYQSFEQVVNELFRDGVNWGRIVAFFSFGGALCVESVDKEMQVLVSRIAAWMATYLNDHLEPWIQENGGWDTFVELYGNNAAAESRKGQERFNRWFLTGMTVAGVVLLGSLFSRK

| SMILES | EC50 [1] [nM] | EC50 [2] [nM] |
| --- | --- | --- |
| COc1cc(CCCN2CCOCC2)ccc1-c1ccc(C(=O)NS(=O)(=O)c2ccc(N[C@H](CCN(C)C)CSc3ccccc3)c([N+](=O)[O-])c2)cc1 [4-((R)-3-dimethylamino-1-phenylsulfanylmethylpropylamino)-N-[2'-methoxy-4'-(3-morpholin-4-ylpropyl)biphenyl-4-carbonyl]-3-nitrobenzenesulfonamide] | 399 |  |
| COc1cc(CCCN2CCOCC2)ccc1-c1ccc(C(=O)NS(=O)(=O)c2ccc(N[C@H](CCCN(C)C)CSc3ccccc3)c([N+](=O)[O-])c2)cc1 [4-((R)-4-Dimethylamino-1-phenylsulfanylmethylbutylamino)-N-[2'-methoxy-4'-(3-morpholin-4-ylpropyl)biphenyl-4-carbonyl]-3-nitrobenzenesulfonamide] | 3010 |  |
| CN(C)CCC[C@H](CSc1ccccc1)Nc1ccc(S(=O)(=O)NC(=O)c2ccc(N3CCC(C)(C)CC3)cc2)cc1[N+](=O)[O-] [4-((R)-4-dimethylamino-1-phenylsulfanylmethylbutylamino)-N-[4-(4,4-dimethylpiperidin-1-yl)benzoyl]-3-nitrobenzenesulfonamide] | 2000 |  |
| COc1cc(CCCN2CCOCC2)ccc1-c1ccc(C(=O)NS(=O)(=O)c2ccc(N[C@H](CCCCN)CSc3ccccc3)c([N+](=O)[O-])c2)cc1 [4-((R)-5-amino-1-phenylsulfanylmethylpentylamino)-N-[2'-methoxy-4'-(3-morpholin-4-ylpropyl)biphenyl-4-carbonyl]-3-nitrobenzenesulfonamide] |  | 3050 |
| CC1(C)CCN(c2ccc(C(=O)NS(=O)(=O)c3ccc(N[C@H](CCCCN)CSc4ccccc4)c([N+](=O)[O-])c3)cc2)CC1 [4-((R)-5-amino-1-phenylsulfanylmethylpentylamino)-N-[4-(4,4-dimethylpiperidin-1-yl)benzoyl]-3-nitrobenzenesulfonamide] | 4130 |  |
| COc1cc(CCCN2CCOCC2)ccc1-c1ccc(C(=O)NS(=O)(=O)c2ccc(N[C@H](CCCCN(C)C)CSc3ccccc3)c([N+](=O)[O-])c2)cc1 [4-((R)-5-dimethylamino-1-phenylsulfanylmethylpentylamino)-N-[2'-methoxy-4'-(3-morpholin-4-ylpropyl)biphenyl-4-carbonyl]-3-nitrobenzenesulfonamide] | 1200 |  |
| CN(C)CCCC[C@H](CSc1ccccc1)Nc1ccc(S(=O)(=O)NC(=O)c2ccc(N3CCC(C)(C)CC3)cc2)cc1[N+](=O)[O-] [4-((R)-5-dimethylamino-1-phenylsulfanylmethylpentylamino)-N-[4-(4,4-dimethylpiperidin-1-yl)benzoyl]-3-nitrobenzenesulfonamide] | 1080 |  |
| CN(C)CC[C@@H](CSc1ccccc1)Nc1ccc(S(=O)(=O)NC(=O)c2ccc(N3CCC(C)(C)CC3)cc2)cc1[N+](=O)[O-] [4-((S)-3-dimethylamino-1-phenylsulfanylmethylpropylamino)--[4-(4,4-dimethylpiperidin-1-yl)benzoyl]-3-nitrobenzenesulfonamide] | 9500 |  |
| COc1cc(CCCN2CCOCC2)ccc1-c1ccc(C(=O)NS(=O)(=O)c2ccc(N[C@@H](CCN(C)C)CSc3ccccc3)c([N+](=O)[O-])c2)cc1 [4-((S)-3-dimethylamino-1-phenylsulfanylmethylpropylamino)-N-[2'-methoxy-4'-(3-morpholin-4-ylpropyl)biphenyl-4-carbonyl]-3-nitrobenzenesulfonamide] | 32500 |  |
| COc1cc(CCCN2CCOCC2)ccc1-c1ccc(C(=O)NS(=O)(=O)c2ccc(N[C@@H](CSc3ccccc3)CC(=O)N(C)C)c([N+](=O)[O-])c2)cc1 [(R)-3-(4-{[2'-methoxy-4'-(3-morpholin-4-ylpropyl)biphenyl-4-carbonyl]sulfamoyl}-2-nitrophenylamino)-N,N-dimethyl-4-phenylsulfanylbutyramide] | 1280 |  |
| CN(C)C(=O)C[C@H](CSc1ccccc1)Nc1ccc(S(=O)(=O)NC(=O)c2ccc(N3CCC(C)(C)CC3)cc2)cc1[N+](=O)[O-] [(R)-3-{4-[4-(4,4-dimethylpiperidin-1-yl)benzoylsulfamoyl]-2-nitrophenylamino}-N,N-dimethyl-4-phenylsulfanylbutyramide] | 2140 |  |
| COc1cc(CCCN2CCOCC2)ccc1-c1ccc(C(=O)NS(=O)(=O)c2ccc(N[C@H](CCN3CCOCC3)CSc3ccccc3)c([N+](=O)[O-])c2)cc1 [N-[2'-methoxy-4'-(3-morpholin-4-ylpropyl)biphenyl-4-carbonyl]-4-((R)-3-morpholin-4-yl-1-phenylsulfanylmethylpropylamino)-3-nitrobenzenesulfonamide] | 382 |  |
| CC1(C)CCN(c2ccc(C(=O)NS(=O)(=O)c3ccc(N[C@H](CCN4CCOCC4)CSc4ccccc4)c([N+](=O)[O-])c3)cc2)CC1 [N-[4-(4,4-dimethylpiperidin-1-yl)benzoyl]-4-((R)-3-morpholin-4-yl-1-phenylsulfanylmethylpropylamino)-3-nitrobenzenesulfonamide] | 368 |  |
| CC1(C)CCN(c2ccc(C(=O)NS(=O)(=O)c3ccc(N[C@@H](CCN4CCOCC4)CSc4ccccc4)c([N+](=O)[O-])c3)cc2)CC1 [N-[4-(4,4-dimethylpiperidin-1-yl)benzoyl]-4-((S)-3-morpholin-4-yl-1-phenylsulfanylmethylpropylamino)-3-nitrobenzenesulfonamide] | 4200 |  |
